Data published in ChEMBL document CHEMBL5365541, “Designing peptide amphiphiles as novel antibacterials and antibiotic adjuvants against gram-negative bacteria” (Bioorg Med Chem, 2023).
In brackets after ≈: the same amount, converted by molar mass. Starred links: 1 amine or outer side, 2 acyl side, 3 side chain; linkers in the order of their positions; H or OH if unused. Non-standard residues stand in square brackets, D forms with d. Residues, ends and D or L forms follow the SMILES beside them. ξ: configuration not given here. X3 = CCCCCCCCCCCCCCCCCCN([C@@H](Cc1c[nH]cn1)C(=O)[*:2])[*:1]; X5 = CCCCCCCCCCCCCCCCCCN([C@@H](CCCNC(=N)N)C(=O)[*:2])[*:1]; ξDap = NCC(N)C(=O)O

Tests used:
Acinetobacter baumannii = experiment: Antibacterial activity against Acinetobacter baumannii incubated for 20 to 24 hrs by broth microdilution method; assay type: functional; details: time 20-24 hrs
In short: (§1)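 Broth microdilution: colonies suspended directly to 1.5×10^8 CFU/mL (0.5 McFarland), then diluted in Mueller–Hinton broth to ~10^5 CFU/mL final. PA stock 1 mg/mL in water, pH 7, serially diluted in MHB. Plates incubated 20–24 h at 37 °C. MIC = lowest concentration inhibiting growth, read as OD600 with optional 1% TTC staining. Triplicate.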

[1] = Self assembly property of the compound assessed as formation of micelles at 1 mg/ml incubated overnight by transmission electron microscopy; assay type: physicochemical
In short: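 Samples were dissolved at 2 mM in water, pH 7, and left at room temperature overnight. Applied to copper grids for 5 min, blotted, and negatively stained with NanoVan for 30 s. Imaged by TEM at 120 kV.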

Escherichia coli [2] = experiment: Antibacterial activity against Escherichia coli K12 incubated for 20 to 24 hrs by broth microdilution method; assay type: functional; details: time 20-24 hrs; in short: as §1
Escherichia coli [3] = experiment: Ratio of MIC for Escherichia coli K12 at pH 5.5 to MIC for Escherichia coli K12 at pH 7.0
Staphylococcus aureus [4] = experiment: Antibacterial activity against methicillin-resistant Staphylococcus aureus 13C incubated for 20 to 24 hrs by broth microdilution method; assay type: functional; details: time 20-24 hrs
In short: (§2)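 Broth microdilution in MHB: direct colony suspension at 0.5 McFarland diluted to ~10^5 CFU/mL final; peptide stock 1 mg/mL in water at pH 7, serially diluted. Incubated 20-24 h at 37 °C; MIC taken as the lowest concentration inhibiting growth (OD 600 nm, 1% TTC stain); triplicate; vancomycin and gentamicin as positive controls.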

[5] = Cytotoxicity against human HT-29 cells assessed as inhibition of cell growth incubated for 24 hrs at pH 7.4 by MTT assay; assay type: toxicity, cell-based; details: HT-29 cells, pH 7.4
In short: (§3)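 HT-29 cells in McCoy's 5a with 10% FBS were seeded at 15,000 cells/well and grown 24 h at 37 °C, 10% CO2. Medium then changed to pH 7.4 or pH 6.5 (20 mM MOPS, acidified with HCl). Peptide added in 2-fold dilutions, 7.8–500 µg/mL, for 24 h. Wells washed and given fresh pH 7.4 medium. MTT (12 mM, 10 µL) added for 4 h, then SDS-HCl for 4 h; A570 read.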

[6] = Self assembly property of the compound assessed as zeta potential at 250 ug/mL at pH 7 measured after 2 hrs; assay type: physicochemical; details: pH 7, 2 h, dose 250 µg/ml
In short: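 Peptide self-assembled at 1 mg/mL, pH 7, annealed 2 h at 80 °C, and aged overnight. Diluted to 250 µg/mL in water; zeta potential measured at 25 °C.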

Staphylococcus aureus [7] = experiment: Antibacterial activity against methicillin-resistant Staphylococcus aureus JE2 incubated for 20 to 24 hrs by broth microdilution method; assay type: functional; details: time 20-24 hrs; in short: as §2
[8] = Cytotoxicity against human HT-29 cells assessed as inhibition of cell growth incubated for 24 hrs at pH 6.5 by MTT assay; assay type: toxicity, cell-based; details: HT-29 cells, pH 6.5; in short: as §3
[9] = Retention time of the compound by RP-HPLC analysis; assay type: physicochemical
In short: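 Reverse-phase HPLC, linear gradient 0–100% acetonitrile in water with 0.1% TFA over 20 min; retention time recorded.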

Staphylococcus aureus [10] = experiment: Ratio of MIC for methicillin-resistant Staphylococcus aureus JE2 at pH 5.5 to MIC for methicillin-resistant Staphylococcus aureus JE2 at pH 7.0
[11] = Cytotoxicity against human HT-29 cells assessed as viable cells at 250 ug/ml incubated for 24 hrs at pH 7.4 by MTT assay; assay type: toxicity, cell-based; details: at 250 µg/mL, read-out: Activity; in short: as §3
HT-29 [12] = experiment: Cytotoxicity against human HT-29 cells assessed as loss of cell viability at 125 ug/ml incubated for 24 hrs at pH 7.4 by MTT assay; assay type: toxicity, cell-based; details: ht-29, pH 7.4, 24 h, at 125 µg/mL; in short: as §3
HT-29 [13] = experiment: Cytotoxicity against human HT-29 cells assessed as reduction in cell viability at 500 ug/ml incubated for 24 hrs at pH 6.5 by MTT assay; assay type: toxicity, cell-based; details: ht-29, pH 6.5, 24 h, dose 500 µg/ml; in short: as §3
Staphylococcus aureus [14] = experiment: Antibacterial activity against Methicillin-resistant Staphylococcus aureus JE2 infected in Galleria mellonella assessed as survival at 50 mg/kg measured after 4 days relative to control; assay type: functional; details: JE2, 96 h, time 4 day
In short: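 G. mellonella larvae injected with 10 µL MRSA JE2 at a pre-set infective dose (60-80% lethality within 48 h, not 100% within 24 h) into last left proleg; after 2 h, 10 µL peptide or antibiotic injected into last right proleg; larvae held at 37 °C, mortality recorded daily for 4 days; untreated infected and PBS-only larvae as controls.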

CCCCCCCCCCCCCCCCCCN[C@@H](CCCNC(=N)N)C(=O)N[C@@H](CCCNC(=N)N)C(=O)NC(CN)C(=O)NC(CN)C(=O)NC(CN)C(=O)O (some centres not stated) (H-[X5]R[ξDap][ξDap][ξDap]-OH)
MIC (Acinetobacter baumannii): 32 mg/L (≈ 38 µM)
Activity [1]: Active
MIC (Escherichia coli [2]): 32 mg/L (≈ 38 µM)
Ratio (Escherichia coli [3]): > 1
MIC (Staphylococcus aureus [4]): 16 mg/L (≈ 19 µM)
IC50 at 24 h [5]: 117 mg/L (≈ 139 µM)
Activity [6]: 30.1 mV
MIC (Staphylococcus aureus [7]): 32 mg/L (≈ 38 µM)
IC50 at 24 h [8]: 81.7 mg/L (≈ 97.1 µM)
Retention_time [9]: 14.6 min
Ratio (Staphylococcus aureus [10]): > 1

CCCCCCCCCCCCCCCCCCN[C@@H](Cc1c[nH]cn1)C(=O)N[C@@H](Cc1c[nH]cn1)C(=O)NC(CN)C(=O)NC(CN)C(=O)NC(CN)C(=O)O (some centres not stated) (H-[X3]H[ξDap][ξDap][ξDap]-OH)
viability at 24 h, 250 ug/ml [11]: 0%
MIC (Acinetobacter baumannii): 64 mg/L (≈ 79.7 µM)
Activity [1]: Active
MIC (Escherichia coli [2]): 64 mg/L (≈ 79.7 µM)
Ratio (Escherichia coli [3]): > 1
MIC (Staphylococcus aureus [4]): 32 mg/L (≈ 39.8 µM)
IC50 at 24 h [5]: 126 mg/L (≈ 157 µM)
Activity [6]: 30.4 mV
MIC (Staphylococcus aureus [7]): 64 mg/L (≈ 79.7 µM)
IC50 at 24 h [8]: 72.3 mg/L (≈ 90 µM)
Retention_time [9]: 14.4 min
Activity (HT-29 [12]): 100%
Ratio (Staphylococcus aureus [10]): > 1
Activity (HT-29 [13]): Non-Toxic

CN[C@H](CC(C)C)C(=O)N[C@H]1C(=O)N[C@@H](CC(N)=O)C(=O)N[C@H]2C(=O)N[C@H]3C(=O)N[C@H](C(=O)N[C@H](C(=O)O)c4cc(O)cc(O)c4-c4cc3ccc4O)[C@H](O)c3ccc(c(Cl)c3)Oc3cc2cc(c3O[C@@H]2O[C@H](CO)[C@@H](O)[C@H](O)[C@H]2O[C@H]2C[C@](C)(N)[C@H](O)[C@H](C)O2)Oc2ccc(cc2Cl)[C@H]1O [VANCOMYCIN]
MIC (Escherichia coli [2]): 128 mg/L (≈ 88.3 µM)
survival at 50 mg/kg (Staphylococcus aureus [14]): 30%
